Consider five molecules from ChEMBL document CHEMBL1151714 (J Med Chem, 2008).

Data set [1] deals with Baculoviral IAP repeat-containing protein 3 (Homo sapiens, UniProt Q13489). Briefly: Displacement of fluorescently tagged SM5F from human cIAP-2 BIR3 expressed in Escherichia coli BL21 cells by fluorescence polarization assay. For orientation: In fluorescence polarisation assays a small probe gives low polarisation when free and higher when bound to something large.
The test system of data set [2] is MDA-MB-231. The data set can be described thus: cells. The settings on record: Homo sapiens, MDA-MB-231, 96 h.
Data set [3] concerns MDA-MB-231. Briefly: Reversal of human XIAP BIR3-mediated suppression of cytochrome c-induced caspase-3/-7 activity in human MDA-MB-231 cell lysate by cell free functional assay. The method, boiled down: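 Caspase-3/-7 in cell lysates was activated by adding cytochrome c and dATP. Recombinant XIAP BIR3 protein at 0.5 μM was used to suppress activation, and recovery of caspase-3/-7 activity was measured across compound doses. Activity was read at the 30-minute time point and expressed relative to maximum activation.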

Data set [4] has as its system MDA-MB-231. Briefly: Induction of cIAP1 degradation in human MDA-MB-231 cells at 10 nM after 24 hrs by Western blotting. In kind it is functional, cell-based. The method, boiled down: (§1)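 MDA-MB-231 cells were exposed to a range of concentrations for 24 hours. Whole-cell levels of cIAP-1, cleaved PARP and cleaved caspase-3 were then probed by Western blot.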
For data set [5], the system named is MDA-MB-231. Briefly: Induction of PARP cleavage in human MDA-MB-231 cells at 100 nM after 24 hrs by Western blotting. In kind it is functional, cell-based. The method, boiled down:
as §1
(In western blotting, separated proteins are transferred to a membrane and probed.)

The test system of data set [6] is MDA-MB-231. Briefly: Induction of caspase 3 processing in human MDA-MB-231 cells at 100 nM after 24 hrs by Western blotting. In kind it is functional, cell-based. The method, boiled down: as §1
In data set [7] the test system is Rattus norvegicus. Briefly: Cmax in Sprague-Dawley rat at 30 mg/kg, po. In kind it is ADME, organism-based. Also on record: dose 30 mg/kg, route oral. Particulars: in vivo.
Data set [8] deals with Rattus norvegicus. The data set can be described thus: Half life in Sprague-Dawley rat at 30 mg/kg, po. It counts as ADME, organism-based. Particulars: in vivo. Set-up: dose 30 mg/kg, route oral. The method, boiled down:
(§2)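 Rat pharmacokinetics after a single oral dose. Compounds were given at 25 or 30 mg/kg. Cmax, elimination half-life and AUC(0-∞) were determined, and oral bioavailability was calculated. Values are reported as mean ± deviation.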

Data set [9] relates to Rattus norvegicus. The data set can be described thus: AUC (0 to infinity) in Sprague-Dawley rat at 30 mg/kg, po. In kind it is ADME, organism-based, Plasma. Set-up: dose 30 mg/kg, route oral, time infinity. The settings on record: in vivo. In a few lines:
(§3)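 Rats were given a single oral dose of 25 or 30 mg/kg. Maximum plasma concentration (Cmax), elimination half-life and AUC(0-∞) were derived. Oral bioavailability was also reported.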

Data set [10] has as its system Rattus norvegicus. The data set can be described thus: Bioavailability in Sprague-Dawley rat at 30 mg/kg, po. It counts as ADME, organism-based. The settings on record: in vivo. In a few lines:
as §2

Data set [11] has as its system Rattus norvegicus. The data set can be described thus: Cmax in Sprague-Dawley rat at 25 mg/kg, po. It counts as ADME, organism-based. Also on record: dose 25 mg/kg, route oral. Particulars: in vivo.
In data set [12] the test system is Rattus norvegicus. The data set can be described thus: Half life in Sprague-Dawley rat at 25 mg/kg, po. In kind it is ADME, organism-based. Also on record: dose 25 mg/kg, route oral. The settings on record: in vivo. The method, boiled down:
as §2

Data set [13] relates to Rattus norvegicus. Briefly: AUC (0 to infinity) in Sprague-Dawley rat at 25 mg/kg, po. It counts as ADME, organism-based, Plasma. Particulars: in vivo. Set-up: time infinity, dose 25 mg/kg, route oral. The method, boiled down:
as §3

The test system of data set [14] is Rattus norvegicus. Briefly: Bioavailability in Sprague-Dawley rat at 25 mg/kg, po. It counts as ADME, organism-based. Particulars: in vivo. The method, boiled down:
as §2

Molecules are shown by their SMILES. Calls of active or inactive are those of the source. No cut-off for these calls is given here.

Chain of Baculoviral IAP repeat-containing protein 3 (Q13489 whole entry): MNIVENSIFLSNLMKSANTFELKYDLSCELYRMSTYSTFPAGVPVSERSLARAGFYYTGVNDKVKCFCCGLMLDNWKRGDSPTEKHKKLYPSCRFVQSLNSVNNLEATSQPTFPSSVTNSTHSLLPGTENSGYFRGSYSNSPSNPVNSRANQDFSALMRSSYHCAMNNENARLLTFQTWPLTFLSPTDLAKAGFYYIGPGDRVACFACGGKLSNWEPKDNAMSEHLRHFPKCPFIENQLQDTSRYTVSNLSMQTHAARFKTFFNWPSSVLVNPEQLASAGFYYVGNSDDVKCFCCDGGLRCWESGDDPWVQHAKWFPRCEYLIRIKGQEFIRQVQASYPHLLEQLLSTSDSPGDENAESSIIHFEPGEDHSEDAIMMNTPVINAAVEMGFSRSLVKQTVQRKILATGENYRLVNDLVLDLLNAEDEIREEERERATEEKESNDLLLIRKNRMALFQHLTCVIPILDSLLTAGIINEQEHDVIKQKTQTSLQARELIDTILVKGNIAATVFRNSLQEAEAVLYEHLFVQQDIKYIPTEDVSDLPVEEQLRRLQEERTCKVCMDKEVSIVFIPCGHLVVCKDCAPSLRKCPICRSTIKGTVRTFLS

For orientation: Ki means a dissociation constant, usually derived from enzyme kinetics or from competition with a known ligand. A low value points to higher affinity. Turning to `CN[C@@H](C)C(=O)N[C@H]1CN(Cc2ccccc2)CC[C@H]2CC[C@@H](C(=O)NC(c3ccccc3)c3ccccc3)N2C1=O`, the affinity in data set [1], expressed as Ki, was 9.8 nM.

By IC50 is commonly meant the concentration needed to halve the response being measured. `CN[C@@H](C)C(=O)N[C@H]1CNCC[C@H]2CC[C@@H](C(=O)NC(c3ccccc3)c3ccccc3)N2C1=O` registered a Ki in data set [1] of 4.6 nM. The same molecule registered an IC50 in the data set with MDA-MB-231 [2] of 890 nM.

One may read the Cmax as the peak of the concentration-time curve. For `CN[C@@H](C)C(=O)N[C@H]1CN(C(=O)Cc2ccccc2)CC[C@H]2CC[C@@H](C(=O)NC(c3ccccc3)c3ccccc3)N2C1=O.Cl`, in the data set on MDA-MB-231 [3], the Activity result is “Dose-dependent effect”. Further, the outcome in the data set on MDA-MB-231 [4], in the data set with MDA-MB-231 [5] and in the data set on MDA-MB-231 [6] was Active. The Cmax in the data set with Rattus norvegicus [7] turned out to be 532 nM. The molecule also showed a t1/2 in the data set with Rattus norvegicus [8] of 4.7 h. In the data set on Rattus norvegicus [9], the AUC was 1985 µg/L. In addition, the F with Rattus norvegicus [10] came out at 24%.

For `CN[C@@H](C)C(=O)N[C@H]1CCCC[C@H]2CC[C@@H](C(=O)NC(c3ccccc3)c3ccccc3)N2C1=O.Cl`, the Cmax in the data set on Rattus norvegicus [11] came to 545 nM. The molecule further registered a t1/2 in the data set on Rattus norvegicus [12] of 1.7 h. Also, in the data set with Rattus norvegicus [13], the AUC worked out at 482 µg/L. This molecule also returned a F with Rattus norvegicus [14] of 14%.

On to `CN[C@@H](C)C(=O)N[C@H]1CN(C)CC[C@H]2CC[C@@H](C(=O)NC(c3ccccc3)c3ccccc3)N2C1=O`, for which affinity in data set [1] was put at a Ki of 17.5 nM.
